Laboratory results: ChEMBL document CHEMBL4138249, “Structure-activity analysis of CJ-15,801 analogues that interact with Plasmodium falciparum pantothenate kinase and inhibit parasite proliferation” (Eur J Med Chem, 2018)
The source made the active and inactive calls. The rule behind the calls is not given here.

Experiments:
[1] = tested on: Plasmodium falciparum; test: Antimalarial activity against Plasmodium falciparum 3D7 infected in human erythrocytes after 96 hrs in presence of 1 uM pantothenate by SYBR green fluorescence-based method; type: functional, organism-based; conditions: 3D7, 96 h
Procedure, shortened: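 Blood-stage parasites cultured 96 h in medium with 1 μM pantothenate across a range of compound concentrations; IC50 is the concentration giving 50% inhibition of proliferation. Each experiment run in triplicate, 2–7 independent experiments; mean ± range/2 (n = 2) or SEM (n = 3–7).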

[2] = target: T1, Pantothenate kinase, putative (Plasmodium falciparum (isolate 3D7)) (UniProt Q8ILP4); test: Inhibition of pantothenate kinase in Plasmodium falciparum 3D7 trophozoites at 100 uM using [14C]pantothenate as substrate after 15 to 60 mins by TopCount scintillation counting method relative to control
T1 sequence (whole entry): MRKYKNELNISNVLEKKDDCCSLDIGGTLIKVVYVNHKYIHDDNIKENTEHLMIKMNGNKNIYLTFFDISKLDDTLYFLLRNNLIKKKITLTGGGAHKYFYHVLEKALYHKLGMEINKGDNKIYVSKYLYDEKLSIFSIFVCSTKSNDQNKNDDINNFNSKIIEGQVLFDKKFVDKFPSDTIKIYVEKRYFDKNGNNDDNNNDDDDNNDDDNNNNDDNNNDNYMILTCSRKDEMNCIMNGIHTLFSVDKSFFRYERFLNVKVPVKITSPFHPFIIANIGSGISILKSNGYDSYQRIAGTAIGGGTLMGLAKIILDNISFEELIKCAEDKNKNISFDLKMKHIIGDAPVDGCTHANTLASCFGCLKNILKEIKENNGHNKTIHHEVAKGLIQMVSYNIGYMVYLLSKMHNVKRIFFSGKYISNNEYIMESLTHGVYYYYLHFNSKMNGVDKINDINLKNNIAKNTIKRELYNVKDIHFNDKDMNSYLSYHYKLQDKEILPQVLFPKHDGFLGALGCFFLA
Procedure, shortened: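 [14C]Pantothenate phosphorylation by PanK in P. falciparum lysate with compound at 100 μM. Pantothenate was 1.8 μM for R-compounds and 1 μM for S-compounds. Incubation period was pre-set within the linear range; percent inhibition versus DMSO-only controls. 3–8 experiments in duplicate, SEM.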

[3] = Cytotoxicity against HEK293 cells assessed as inhibition of cell proliferation at 100 uM after 96 hrs by CellTiter-Glo assay relative to control; type: cell-based; conditions: human
Procedure, shortened: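 HEK-293 proliferation measured over 96 h with compound at 100 μM; percent inhibition reported.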

[4] = Cytotoxicity against human WI38 cells assessed as inhibition of cell proliferation at 100 uM after 48 hrs by CellTiter-Glo assay relative to control; type: cell-based, WI-38
Procedure, shortened: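 WI-38 proliferation measured over 48 h with compound at 100 μM; percent inhibition reported.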

[5] = Cysteine reactivity at pH 7.4 after 15 mins by 1H NMR analysis; type: physicochemical; conditions: pH 7.4, 0.25 h
Procedure, shortened: (§1)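 Compound mixed with glutathione or L-cysteine at pH 7.4 and monitored by NMR for 2 h. The first spectrum was acquired 15 min after mixing. N-ethylmaleimide served as a reactive Michael acceptor reference.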

[6] = tested on: Plasmodium falciparum; test: Ratio of IC50 for Plasmodium falciparum 3D7 infected in human erythrocytes in presence of 100 uM pantothenate to IC50 for Plasmodium falciparum 3D7 infected in human erythrocytes in presence of 1 uM pantothenate; type: functional
Procedure, shortened: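 Paired 96 h proliferation assays with parasites in medium containing 100 μM versus 1 μM pantothenate. Fold-increase = IC50 at 100 μM pantothenate divided by IC50 at 1 μM. Two independent experiments in triplicate; error is range/2.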

[7] = target: T1, Pantothenate kinase, putative (Plasmodium falciparum (isolate 3D7)); test: Inhibition of pantothenate kinase in Plasmodium falciparum 3D7 trophozoites at 1 to 100 uM using [14C]pantothenate as substrate after 15 mins by TopCount scintillation counting method
Procedure, shortened: (§2)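 PanK activity in P. falciparum lysate with 1.8 μM [14C]pantothenate and increasing compound concentrations, 15 min incubation within the linear range. Percent inhibition from [14C]pantothenate phosphorylated versus no compound. 2–5 experiments in duplicate; mean ± range/2 or SEM.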

[8] = Drug metabolism in human erythrocytes infected with Plasmodium falciparum 3D7 trophozoites assessed as esterase-mediated compound hydrolysis at 1 mM after 3 hrs by 1H-13C-HSQC NMR analysis; type: ADME, cell-based; conditions: 1000 µM
Procedure, shortened: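 Infected erythrocytes (>95% parasitemia) incubated 3 h with 13C3-labelled or unlabelled compound. Metabolites were extracted from about 2 × 10^8 parasites and analysed by 1H-13C HSQC in D2O with 200 μM TSP as shift reference. Two independent experiments.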

[9] = Selectivity index, ratio of cytotoxic concentration for HEK293 cells to IC50 for Plasmodium falciparum 3D7 infected in human erythrocytes in presence of 1 uM pantothenate; type: toxicity, cell-based; conditions: read-out: Selectivity Index
[10] = Selectivity index, ratio of cytotoxic concentration for human WI38 cells to IC50 for Plasmodium falciparum 3D7 infected in human erythrocytes in presence of 1 uM pantothenate; type: toxicity, cell-based; conditions: read-out: Selectivity Index
[11] = target: T2, Pantothenate kinase, putative (Plasmodium falciparum (isolate 3D7), UniProt Q8ILP4); test: Inhibition of pantothenate kinase in Plasmodium falciparum 3D7 trophozoites using [14C]pantothenate as substrate after 15 mins by TopCount scintillation counting method; procedure, shortened: as §2
T2 sequence (Q8ILP4 whole entry): T1 sequence (whole entry)

[12] = Cysteine reactivity at pH 7.4 after 2 hrs by 1H NMR analysis; type: physicochemical; conditions: pH 7.4, 2 h; procedure, shortened: as §1
[13] = tested on: Plasmodium falciparum; test: Antimalarial activity against blood stage of Plasmodium falciparum in presence of pantothenate by [3H]hypoxanthine incorporation assay; type: functional, organism-based

SMILES	IC50 [1] [µM]	inhibition [2]	inhibition at 96 h, 100 µM [3] [%]	inhibition at 48 h, 100 µM [4] [%]	Ratio IC50 [6]	other results
CCOC(=O)/C=C\NC(=O)[C@@H](O)C(C)(C)CO	> 100	< 25%	-6	-6		
CCN1C(=O)C=CC1=O [N-ETHYLMALEIMIDE]						Drug metabolism [5]: Metabolite_Detected
COC(=O)/C=C\NC(=O)[C@H](O)C(C)(C)CO	> 200	< 25%				
CC(C)(CO)[C@@H](O)C(=O)N/C=C\C(=O)OCc1ccccc1	89	< 25%	7	4	0.9	
CCOC(=O)/C(C)=C/NC(=O)[C@H](O)C(C)(C)CO	> 200	Active				inhibition [7]: inactive
CCOC(=O)/C(C)=C/NC(=O)c1ccccc1	120	inactive			1	
CC(C)(C)OC(=O)/C=C/NC(=O)[C@@H](O)C(C)(C)CO	> 100	< 25%	-8	14		
CC(C)(C)OC(=O)/C=C\NC(=O)[C@@H](O)C(C)(C)CO	> 100	< 25%	-11	26		
CCOC(=O)/C=C/N1CCCCCCCC1=O	61	inactive			1.4	
CC(C)(CO)[C@@H](O)C(=O)N/C=C\C(=O)O	> 200	< 25%				
CCOC(=O)/C=C\NC(=O)[C@H](O)C(C)(C)CO	> 200	< 25%	-6	1		
CCOC(=O)/C(C)=C/NC(=O)[C@@H]1OC(C)(C)OCC1(C)C	93	inactive			1	
CC(C)(CO)[C@@H](O)C(=O)N/[13CH]=[13CH]/[13C](=O)OCc1ccccc1						Drug metabolism [8]: Metabolite_Notdetected
COC(=O)/C=C\NC(=O)[C@@H](O)C(C)(C)CO	> 100	< 25%	-12	-20		
CC(C)(CO)[C@H](O)C(=O)N/C=C\C(=O)O	> 100	< 25%	-11	-19		
CC(C)(CO)[C@H](O)C(=O)N/C=C/C(=O)O	> 100	< 25%	-10	17		

SMILES	IC50 [1] [µM]	inhibition [2]	inhibition at 96 h, 100 µM [3] [%]	inhibition at 48 h, 100 µM [4] [%]	Ratio IC50 [6]	other results
CCOC(=O)/C=C/NC(=O)[C@H](O)C(C)(C)CO	159	> 90%	-5	36	>1.3	inhibition [7]: Active; selectivity ratio [9]: > 0.6; selectivity ratio [10]: > 0.6
CCOC(=O)/C=C/NC(=O)c1cccnc1	> 200	inactive				
CC(C)(C)OC(=O)/C=C/NC(=O)[C@H](O)C(C)(C)CO	42	> 90%	-1	0	3.1	inhibition [7]: Active; selectivity ratio [9]: > 2; selectivity ratio [10]: > 2
CC(C)(CO)[C@H](O)C(=O)N/C=C\C(=O)OCc1ccccc1	> 100	< 25%	-7	-2		
CC(C)(CO)[C@@H](O)C(=O)N/C=C/C(=O)OCc1ccccc1	13	> 90%	5	19	>7.7	IC50 [11]: 0.14 µM; Drug metabolism [12]: Metabolite_Notdetected; selectivity ratio [9]: > 8; selectivity ratio [10]: > 8
COC(=O)/C=C/NC(=O)[C@@H](O)C(C)(C)CO	> 100	< 25%	-2	-18		
CC(C)(CO)[C@@H](O)C(=O)N/C=C/C(=O)O	36	87%	-17	-23	>2.8	IC50 [13]: 39 µM; IC50 [11]: 14 µM; Drug metabolism [12]: Metabolite_Notdetected; selectivity ratio [9]: > 3; selectivity ratio [10]: > 3
CC(C)(CO)[C@@H](O)C(=O)N/[13CH]=[13CH]/[13C](=O)O						Drug metabolism [8]: Metabolite_Detected
CCOC(=O)/C=C/N1CCCCCC1=O	181	inactive			0.9	
CCOC(=O)/C=C/NC(=O)c1ccccc1	158	inactive			1	
CC(C)(CO)[C@H](O)C(=O)N/C=C/C(=O)OCc1ccccc1	> 100	< 25%	-6	19		
CCOC(=O)/C=C/NC(=O)[C@@H]1OC(C)(C)OCC1(C)C	144	inactive			0.9	
COC(=O)/C=C/NC(=O)[C@H](O)C(C)(C)CO	> 200	> 90%	0	4		inhibition [7]: Active
CCOC(=O)/C=C/N1CCCCCCC1=O	93	inactive			1	
CCOC(=O)/C=C/NC(=O)[C@@H](O)C(C)(C)CO	> 100	< 25%	-9	-6		
CC(C)(C)OC(=O)/C=C\NC(=O)[C@H](O)C(C)(C)CO	39	< 25%	-9	-14	1	
